Test results: ChEMBL document CHEMBL4138218, “Potent aromatase inhibitors and molecular mechanism of inhibitory action” (Eur J Med Chem, 2018)

What was measured:
Aromatase = target: T1, Aromatase (Homo sapiens, UniProt P11511); experiment: Inhibition of human aromatase using androstenedione as substrate and NADPH preincubated for 24 hrs followed by substrate addition measured after 24 hrs by ELISA
T1 sequence (P11511 whole entry): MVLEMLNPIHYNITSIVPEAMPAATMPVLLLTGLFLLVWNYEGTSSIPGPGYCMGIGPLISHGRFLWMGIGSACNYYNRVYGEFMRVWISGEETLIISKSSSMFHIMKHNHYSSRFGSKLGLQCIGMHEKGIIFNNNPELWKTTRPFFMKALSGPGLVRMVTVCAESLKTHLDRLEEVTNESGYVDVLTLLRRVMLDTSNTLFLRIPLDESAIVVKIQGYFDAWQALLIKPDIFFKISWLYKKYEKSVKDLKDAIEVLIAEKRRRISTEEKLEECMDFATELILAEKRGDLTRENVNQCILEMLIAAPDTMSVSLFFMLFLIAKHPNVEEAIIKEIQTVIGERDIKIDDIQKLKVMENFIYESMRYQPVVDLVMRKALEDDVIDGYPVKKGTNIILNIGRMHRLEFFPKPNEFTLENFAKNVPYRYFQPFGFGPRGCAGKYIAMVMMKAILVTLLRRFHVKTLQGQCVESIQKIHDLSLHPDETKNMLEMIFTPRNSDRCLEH
Procedure, shortened: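 Enzyme was a microsomal pellet from human placenta: tissue homogenized in TES buffer (20 mM TES, 1 mM EDTA, 0.15 M KCl, 0.1 mM PMSF, pH 7.4), spun at 10,000 g for 25 min then 100,000 g for 75 min at 4 °C, resuspended with 0.25 M sucrose, stored at −80 °C. Androstenedione substrate with NADPH; estrone quantified by ELISA against a standard curve. Triplicates, mean IC50.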

MCF7 = experiment: Cytotoxicity against human MCF7 cells after 48 hrs by MTT assay; format: cell-based; details: MCF7, 48 h
Procedure, shortened: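 MCF-7 cells in DMEM with 10% FBS and 1% penicillin-streptomycin at 37 °C, 5% CO2. Seeded at 4,000 cells/well and left overnight, then exposed to a range of concentrations for 48 h. Medium replaced with fresh medium containing MTT (5 mg/ml) for 4 h, formazan dissolved in DMSO, absorbance read at 490 nm. IC50 computed from the curves.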

`Fc1ccc2c(Cn3cncn3)c(-c3ccc(Cl)cc3)[nH]c2c1` was tested, and the IC50 (Aromatase) was 0.217 µM and the IC50 (MCF7) was > 1000 µM.

`COc1ccc2c(Cn3cncn3)c(-c3ccc(Cl)cc3)[nH]c2c1` was tested, and the IC50 (Aromatase) was 7.77 µM and the IC50 (MCF7) was 612 µM.

With `Fc1ccc(-c2[nH]c3cc(Cl)ccc3c2Cn2ccnc2)cc1` the IC50 (Aromatase) was 0.0323 µM and the IC50 (MCF7) was 41.5 µM.

`COc1ccc(-c2[nH]c3cc(F)ccc3c2Cn2cncn2)cc1` was tested, and the IC50 (Aromatase) was 0.0141 µM and the IC50 (MCF7) was 325 µM.

`COc1ccc2c(Cn3ccnc3)c(-c3ccc(F)cc3)[nH]c2c1` was tested, and the IC50 (Aromatase) was 0.109 µM and the IC50 (MCF7) was > 1000 µM.

`Clc1ccc(-c2[nH]c3cc(Cl)ccc3c2Cn2ccnc2)cc1` was tested, and the IC50 (Aromatase) was 0.261 µM and the IC50 (MCF7) was > 1000 µM.

For `COc1ccc(-c2[nH]c3cc(F)ccc3c2Cn2ccnc2)cc1`, the IC50 (Aromatase) was 0.0361 µM and the IC50 (MCF7) was > 1000 µM.

For `Fc1ccc2c(Cn3ccnc3)c(-c3ccc(Cl)cc3)[nH]c2c1`, the IC50 (Aromatase) was 0.0829 µM and the IC50 (MCF7) was 45 µM.

In the case of `COc1ccc2c(Cn3ccnc3)c(-c3ccc(Cl)cc3)[nH]c2c1`, the IC50 (Aromatase) is reported as 1.06 µM and the IC50 (MCF7) is reported as > 1000 µM.

For `Clc1ccc(-c2[nH]c3cc4c(cc3c2Cn2cncn2)OCO4)cc1`, the IC50 (Aromatase) was 0.677 µM and the IC50 (MCF7) was 354 µM.

In the case of `Fc1ccc(-c2[nH]c3cc(F)ccc3c2Cn2ccnc2)cc1`, the IC50 (Aromatase) is reported as 0.0512 µM and the IC50 (MCF7) is reported as 83.2 µM.

Compound `COc1ccc(-c2[nH]c3cc(Cl)ccc3c2Cn2cncn2)cc1` has an IC50 (Aromatase) of 0.196 µM and an IC50 (MCF7) of 14.4 µM.

In the case of `Clc1ccc(-c2[nH]c3cc4c(cc3c2Cn2ccnc2)OCO4)cc1`, the IC50 (Aromatase) is reported as 2.64 µM and the IC50 (MCF7) is reported as > 1000 µM.

Work on `Fc1ccc(-c2[nH]c3cc(Cl)ccc3c2Cn2cncn2)cc1` yielded an IC50 (Aromatase) of 0.0969 µM and an IC50 (MCF7) of 625 µM.

For `N#Cc1ccc(C(c2ccc(C#N)cc2)n2cncn2)cc1` [LETROZOLE], the IC50 (MCF7) was 4.73 µM.

For `Fc1ccc(-c2[nH]c3cc4c(cc3c2Cn2ccnc2)OCO4)cc1`, the IC50 (Aromatase) was 0.211 µM and the IC50 (MCF7) was > 1000 µM.

`COc1ccc2c(Cn3cncn3)c(-c3ccc(F)cc3)[nH]c2c1` gave an IC50 (Aromatase) of 0.238 µM and an IC50 (MCF7) of 12.2 µM.

`Clc1ccc(-c2[nH]c3cc(Cl)ccc3c2Cn2cncn2)cc1` gave an IC50 (Aromatase) of 0.208 µM and an IC50 (MCF7) of 382 µM.

`COc1ccc(-c2[nH]c3cc(Cl)ccc3c2Cn2ccnc2)cc1` was tested, and the IC50 (Aromatase) was 0.277 µM and the IC50 (MCF7) was > 1000 µM.

Work on `Fc1ccc(-c2[nH]c3cc4c(cc3c2Cn2cncn2)OCO4)cc1` yielded an IC50 (Aromatase) of 0.0583 µM and an IC50 (MCF7) of 334 µM.

With `Fc1ccc(-c2[nH]c3cc(F)ccc3c2Cn2cncn2)cc1` the IC50 (Aromatase) was 0.0544 µM and the IC50 (MCF7) was > 1000 µM.
